Screens (PubChem)
Shown are actives, neighbours in structure and some others; about 2.1% of the full set was active somewhere.
Arbovirus inh – antivirals against arbovirus infection, primary screen, cell-based, full library, 10K replicate subset; hit rate 0.37% among 200,000; inhibition, % at 10 µM; AID 1251, 2008; arbovirus infection cell-based antiviral screen; in the data active means inhibition above about 30%
MT stabilizer – microtubule stabilizers in HeLa cells, primary screen, imaging, high-content imaging | HeLa tubulin immunostaining HCS, 24 h; share of cells brighter than vehicle mean+2SD | % tubulin-high responders, % at 10 µM | hit rate 0.83% among 200,000 | AID 2205, 2009;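 active means plate Z-score above 3 for both tubulin-high and condensed-nucleus cell shares, with cell loss under 80%, at 10 µM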;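 further: anti alpha tubulin signal scored within the nucleus-defined area of each cell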
ABCG2 block – ABCG2 efflux pump inhibitors, primary screen, multiplex with ABCB1, IgMXP3 cells, flow cytometry. Broad substrate specificity ATP-binding cassette transporter ABCG2 (Homo sapiens), Q9UNQ0. JC-1 efflux. inhibition, % at 6.6 µM. hit rate 0.1% among 190,000. AID 1325, 2008;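 active means inhibition above 80%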;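 further: 0% = DMSO and 100% = nicardipine control wells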
Target sequence (Q9UNQ0 whole entry, looked up): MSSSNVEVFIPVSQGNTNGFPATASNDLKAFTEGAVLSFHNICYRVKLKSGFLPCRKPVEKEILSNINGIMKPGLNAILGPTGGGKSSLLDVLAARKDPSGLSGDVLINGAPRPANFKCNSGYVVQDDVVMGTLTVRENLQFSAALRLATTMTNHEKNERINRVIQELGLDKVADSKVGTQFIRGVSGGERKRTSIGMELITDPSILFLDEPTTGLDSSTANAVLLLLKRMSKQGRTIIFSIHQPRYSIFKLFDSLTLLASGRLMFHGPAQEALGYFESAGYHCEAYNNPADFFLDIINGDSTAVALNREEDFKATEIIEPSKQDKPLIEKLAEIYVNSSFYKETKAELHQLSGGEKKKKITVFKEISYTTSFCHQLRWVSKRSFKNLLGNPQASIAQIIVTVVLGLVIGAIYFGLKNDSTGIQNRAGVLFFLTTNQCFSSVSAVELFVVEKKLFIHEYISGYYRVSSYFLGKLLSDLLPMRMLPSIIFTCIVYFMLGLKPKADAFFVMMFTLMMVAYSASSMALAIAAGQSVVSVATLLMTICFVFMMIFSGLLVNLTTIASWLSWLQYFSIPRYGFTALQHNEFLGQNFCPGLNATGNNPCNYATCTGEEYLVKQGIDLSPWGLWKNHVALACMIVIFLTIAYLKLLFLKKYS
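Read-out basis: Efflux inhibition in percent versus controls | Test system: ABCG2 IgMXP3 and barcoded ABCB1 CCRF-Adr cell mix | Quantity: 3 million cells/mL in well | Schedule: 10 min at 25 °C | Control set: Nicardipine as high control, DMSO as low control | Reagent: JC-1 as fluorescent efflux pump substrate | Signal: Flow cytometry of retained JC-1 fluorescence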
Autophagy HCS – autophagy modulators in MEF cells, primary screen, imaging, high-content, MEF GFP-LC3 | calls only at 10 µM (by protocol) | MEF GFP-LC3 puncta imaging; test concentration mostly 10 µM | hit rate 0.98% among 190,000;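 active means percentage of spot-positive cells more than 3 SD above its plate mean, without a fluorescence outlier flag or 80% toxicity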;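 further: spot-positive cell cutoff set from DMSO-treated cells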
ABCB1 block – ABCB1 efflux pump inhibitors, primary screen, cell-based, multiplex, flow cytometry, ABCG2 counter-screen; ATP-dependent translocase ABCB1 (Homo sapiens), P08183; CCRF-Adr cells, JC-1 efflux; inhibition, % at 6.6 µM; hit rate 0.067% among 190,000; in the data active means inhibition above about 40%;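 further: 0% = vehicle and 100% = reference inhibitor; higher value means more JC-1 retained so stronger ABCB1 efflux block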
bCat nuc transl – modulators of beta-catenin nuclear translocation, primary screen, imaging, HeLa cells, immunofluorescence, high-content; nuclear translocation activity, % at 5 µM; hit rate 0.3% among 190,000; AID 1665, 2009;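 active means nuclear translocation activity above 50% at 5 µM, with a well cell count of 50 or more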;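 further: per-cell ratio of nuclear to cytoplasmic median beta-catenin stain intensity; plate controls were DMSO negative control for no effect and GSK-3 inhibitor IX positive control for full effect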
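test system = HeLa cells, endogenous beta-catenin | dosing = single 5 µM dose plus 0.02–20 µM confirmation series | times = compound treatment 24 h, 37°C, 5% CO2 | technique = beta-catenin immunofluorescence imaging with DAPI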
Numbers without * were called inactive.

For O=[N+]([O-])c1cc2c(cc1/C=N/Nc1nc(Nc3ccccc3)nc(N3CCCCC3)n1)OCO2 the results were Arbovirus inh -16, MT stabilizer 2, ABCG2 block -1, Autophagy HCS active and ABCB1 block 0.
Screening Cc1ccc(C)c(N(C)C(=O)COc2cc(=O)n(C)c3ccccc23)c1 returned Arbovirus inh 1, MT stabilizer 3, ABCG2 block 4, Autophagy HCS active and ABCB1 block 0.
Screening Cc1nn2cc(-c3cccc(Cl)c3)cnc2c1Br returned Arbovirus inh -17, MT stabilizer 16*, ABCG2 block 11, Autophagy HCS inactive, ABCB1 block 0 and bCat nuc transl 1.
For CCN1CCN(CCCOc2ccccc2-c2ccccc2)CC1 the results were Arbovirus inh -18, MT stabilizer 6, ABCG2 block 2, Autophagy HCS inactive, ABCB1 block 1 and bCat nuc transl -1.
CCOc1ccccc1CNC(=O)c1cn(C)c(=O)c2c1c1ccccc1n2C was read as Arbovirus inh -12, MT stabilizer 1, ABCG2 block 5, Autophagy HCS inactive, ABCB1 block 2 and bCat nuc transl -1.
O=C(Nc1nc2ccc([N+](=O)[O-])cc2s1)C1CCCO1 (stereo not given) was read as Arbovirus inh -4, MT stabilizer 3, ABCG2 block 3, Autophagy HCS active, ABCB1 block 0 and bCat nuc transl 1.
`CC1(C)Cc2nc3sc4c(=O)n(CC(=O)NCc5ccco5)cnc4c3cc2CO1` gave Arbovirus inh -8, MT stabilizer 32*, ABCG2 block 3, Autophagy HCS inactive, ABCB1 block 1 and bCat nuc transl 1.
C/C(Cl)=C/Cn1c(N2CCCC2)nc2c1c(=O)n(C)c(=O)n2C was read as Arbovirus inh 5, MT stabilizer 2, ABCG2 block -2, Autophagy HCS inactive, ABCB1 block -2 and bCat nuc transl -7.
For COc1ccc(COc2cc(-c3cccc(OC)c3)nc3ccc(NC(=O)c4ccc(N(C)C)cc4)cc23)cc1 the results were Arbovirus inh -26, MT stabilizer 20*, ABCG2 block -4, Autophagy HCS inactive and ABCB1 block -1.
For Cc1c(N=Cc2nc3ccccc3[nH]2)c(=O)n(-c2ccccc2)n1C the results were Arbovirus inh 3, MT stabilizer 4, ABCG2 block 3, Autophagy HCS inactive, ABCB1 block 1 and bCat nuc transl -8.
Screening O=c1c2cn[nH]c2[nH]c(=S)n1-c1ccccc1Cl returned Arbovirus inh 8, MT stabilizer 3, ABCG2 block -1, Autophagy HCS inactive, ABCB1 block 0 and bCat nuc transl 1.
CC(=C\c1ccccc1)/C=C1/SC(=S)N(CCC(=O)Nc2ccccn2)C1=O was read as Arbovirus inh -5, MT stabilizer 3, ABCG2 block -3, Autophagy HCS active, ABCB1 block -1 and bCat nuc transl 0.
CC1CCCC(NC(=O)COC(=O)c2ccccc2NC(=O)c2ccco2)C1C (stereo not given) was read as Arbovirus inh 0, MT stabilizer 2, ABCG2 block 3, Autophagy HCS inactive and ABCB1 block 1.
`O=C1CN(C(=O)c2ccco2)C(c2ccc(F)cc2)c2cc(Cl)ccc2N1` (stereo not given) gave MT stabilizer 2 and Autophagy HCS inactive.
For CCOc1ccc(-c2n[nH]c(C)c2-c2ccccc2OC)c(O)c1 the results were Arbovirus inh 0, MT stabilizer 27*, ABCG2 block 37, Autophagy HCS inactive, ABCB1 block 0 and bCat nuc transl 3.
Screening Cc1cc2c3c(c1C)C(=O)C(=O)N3C(C)(C)CC2C (stereo not given) returned Arbovirus inh -14, MT stabilizer 2, ABCG2 block 4, Autophagy HCS inactive, ABCB1 block 0 and bCat nuc transl 0.
`Cc1cccc(NC(=O)c2sc(C)nc2C)c1` gave Arbovirus inh -5, MT stabilizer 3, ABCG2 block 2, Autophagy HCS inactive, ABCB1 block 1 and bCat nuc transl -2.
For Cc1[nH]nc2c1-c1nc3ccccc3nc1C(C)(C)C2 the results were Arbovirus inh 33*, MT stabilizer 2, ABCG2 block 9, Autophagy HCS inactive, ABCB1 block 1 and bCat nuc transl 1.
Screening COc1ccc(/C=N/c2oc(C)c(C)c2C#N)c(OC)c1 returned Arbovirus inh -4, MT stabilizer 2, ABCG2 block 0, Autophagy HCS active, ABCB1 block 0 and bCat nuc transl -1.
Screening CCCCCc1nnc(NC(=O)C2COc3ccccc3O2)s1 (stereo not given) returned Arbovirus inh 46*, MT stabilizer 3, ABCG2 block 0, Autophagy HCS inactive, ABCB1 block 0 and bCat nuc transl 4.
For COc1ccc(-c2cc(CNC(=O)CCl)on2)cc1 the results were Arbovirus inh 6, MT stabilizer 7, ABCG2 block 1, Autophagy HCS inactive and ABCB1 block 0.
Screening CC(C)c1ccc(/C=N/NC(=O)c2cccc(Cl)c2)cc1 returned Arbovirus inh -13, MT stabilizer 23*, ABCG2 block 4, Autophagy HCS inactive and ABCB1 block 0.
`CCCCCCCNC1=CC(=O)CC(c2ccccc2)C1` (stereo not given) gave Arbovirus inh -28, MT stabilizer 12*, ABCG2 block -5, Autophagy HCS inactive, ABCB1 block -1 and bCat nuc transl 16.
For Cn1cnnc1SCc1ccc(C(=O)N/N=C/c2cccs2)cc1 the results were Arbovirus inh 4, MT stabilizer 4, ABCG2 block 1, Autophagy HCS inactive, ABCB1 block 5 and bCat nuc transl 0.
c1ccc(-c2cn(-c3ccccc3)c3ncnc(N4CCCCC4)c23)cc1 was read as Arbovirus inh -10, MT stabilizer 3, ABCG2 block -1, Autophagy HCS inactive, ABCB1 block -1 and bCat nuc transl 0.
Screening O=C(O)Cc1ccc(C(=O)c2ccc(Cl)cc2Cl)s1 returned Arbovirus inh 0, MT stabilizer 3, ABCG2 block 5, Autophagy HCS inactive, ABCB1 block 2 and bCat nuc transl -4.
COCCCNCC#CCOc1ccc(OC)cc1 was read as Arbovirus inh 11, MT stabilizer 5, ABCG2 block 0, Autophagy HCS active, ABCB1 block 0 and bCat nuc transl 0.
For O=C(CSc1nnc(-c2ccco2)n1CC1CCCO1)NC1CCCC1 (stereo not given) the results were Arbovirus inh -5, MT stabilizer 2, ABCG2 block 3, Autophagy HCS inactive, ABCB1 block 0 and bCat nuc transl 0.
